In the array DNA melting data of Ke et al. (doi:10.1101/2024.01.08.574731):

Key:
[1] = melting temperature; fluorescence melt of hairpins on a sequencing array, two-state fit, raised by 9.35 °C to match UV melts; settings: sodium 0.088 M
Method in brief: (§1)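 Two-state fits, bootstrapped, provided melting temperature and folding enthalpy from Cy3 fluorescence normalised to pre-quench Cy3 and to control constructs. Library hairpins with annealed Cy3 and quencher oligos were imaged on a sequenced MiSeq flow cell in 50 mM Na-HEPES pH 8.0, 25 mM NaCl, at 2.5 °C intervals up to 60 °C. Four replicates were combined with inverse-variance weighting. A 9.35 °C upward shift was applied to fitted temperatures to match UV melts.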

[2] = folding enthalpy; higher = less favourable; fluorescence melt of hairpins on a sequencing array, two-state fit; settings: sodium 0.088 M
Method in brief: as §1

| Sequence | Tm [1] [°C] | folding enthalpy [2] [kcal/mol] |
| --- | --- | --- |
| GGAATACGAAAGTAATCC (((.(((....))).))) | 40.1 | -28.8 |
| GTTGGGAAACCAAC (((((....))))) | 51.7 | -27.9 |
| GATCACTCTTGTGATC ((((((....)))))) | 56.7 | -38.5 |
| GATCGGATCTCCGATC ((((((....)))))) | 56.7 | -40.4 |
| GTGCCCGGAAACGAGCAC ((((.((....)).)))) | 52.8 | -41.2 |
| GCCCTACGAAAGTATGGC (((.(((....))).))) | 49 | -34.3 |
| GGCAAGGGAAACTTTGCC (((((.(....).))))) | 50.1 | -37.7 |
| GAATGACGAAAGTCGTTC (((.(((....))).))) | 54.7 | -34.4 |
| GAGGCGCGAAAGCGCTC (((.(((....)))))) | 46.6 | -7.37 |
| GAGAACGAAAGTTCACTC ((((((....)))..))) | 44.3 | -17.2 |
| GTTTGCGGAAACGCGAAC (((.(((....))).))) | 56.9 | -35.7 |
| GATCGCATGAGCGATC ((((((....)))))) | 69.3 | -27.4 |
| GCCTATGCGAAAGCAGGC (((..(((....)))))) | 54 | -23.1 |
| GAGTTACGAAAGTAGCTC (((.(((....))).))) | 51.2 | -34.5 |
| GCTTACGAAAGTACGAGC ((((((....)))..))) | 32.1 | -20.3 |
| CGTACGGAAACGTCTACG ((((((....)))..))) | 30.7 | -14.7 |
| CAAGCAGAAATGGTTG (((.((....)).))) | 33.6 | -19.3 |
| GGTGCCGGAAACGACACC ((((.((....)).)))) | 54.6 | -44.9 |
| GCAGTTTCGAAAGAATGC (((..(((....)))))) | 25.8 | -12.5 |
| CTTATGAAAATAAG (((((....))))) | 25.1 | -11.4 |
| GATCGAGATGTCGATC ((((((....)))))) | 52.5 | -37 |
| GATCAAAAGGTTGATC ((((((....)))))) | 36.1 | -23.9 |
| GATCGCAAGGGCGATC ((((((....)))))) | 68 | -29.3 |

| Sequence | Tm [1] [°C] | folding enthalpy [2] [kcal/mol] |
| --- | --- | --- |
| GCTCTGCGAAAGCATCGC ((..(((....)))..)) | 35.4 | -16.3 |
| GCAATGGGAAACCACTGC (((.(((....))).))) | 39.1 | -28.6 |
| GAGGCTGGAAACGGCTTC ((.((.(....).)).)) | 36.6 | -20.8 |
| GACTTCCCGAAAGGGGTC (((..(((....)))))) | 34 | -10.5 |
| GGTGGTGGAAACGCCATC (.(((.(....).))).) | 46.6 | -22.8 |
| GATCGGCCGTCCGATC ((((((....)))))) | 58.3 | -39.7 |
| GAACGAGAAATCGTTC ((((((....)))))) | 54.5 | -31.3 |
| GGAAGCGAAAGCTGCTCC ((((((....)))..))) | 37.9 | -11.8 |
| GATTGGGCGAAAGCCATC (((..(((....)))))) | 26.8 | -8.31 |
| GAGTTTGGAAACGAATTC ((.((.(....).)).)) | 33.5 | -18.4 |
| GGACAGGAAACTGTCC ((((((....)))))) | 62.8 | -43 |
| GGCGATCGAAAGATGCC (((.(((....)))))) | 55 | -37.8 |
| GCCAGCGAAAGCTGCGGC ((((((....)))..))) | 61.4 | -13 |
| GGCTAGGCGAAAGCCGCC (((..(((....)))))) | 60.8 | -15 |
| GAGGATACGAAAGTACTC (((..(((....)))))) | 26.8 | -9.94 |
| GTGCGAGGAAACTCACAC (((.(((....))).))) | 45.8 | -34.2 |
| GCCGCGGCGAAAGCCGGC (((..(((....)))))) | 68.6 | -7.85 |
| GTTCGAGGAAACTCAAAC (((.(((....))).))) | 31 | -13.8 |
| GACGGGGGAAACCCTGTC (((.(((....))).))) | 54.4 | -37.1 |
| GATCAGTGGCTGATC ((((((...)))))) | 49.7 | -22 |
| GGACGGCGAAAGCCCTCC (((.(((....))).))) | 41.4 | -20.5 |
| GCAAGGCGAAAGCCCCGC ((..(((....)))..)) | 37 | -10.7 |
| GATCGAGTCATCGATC ((((((....)))))) | 60.7 | -35.4 |

| Sequence | Tm [1] [°C] | folding enthalpy [2] [kcal/mol] |
| --- | --- | --- |
| GATCGATGGATCGATC ((((((....)))))) | 54.5 | -36.5 |
| GGACCTGGAAACAGGCCC ((.((((....)))).)) | 52.7 | -25.8 |
| GATCGCATAGGCGATC ((((((....)))))) | 68.2 | -32 |
| GGTGTCCGAAAGGAGACC (((.(((....))).))) | 58.3 | -42.9 |
| GGCTGTGGAAACACGGCC (((.(((....))).))) | 60.8 | -46.6 |
| GATCGATTTGTCGATC ((((((....)))))) | 55.5 | -41.5 |
| GAGGAAGGAAACTTTCTC (((.(((....))).))) | 35.3 | -28.9 |
| GATCGGACTTCCGATC ((((((....)))))) | 57.2 | -42.3 |
| CGCACGGAAACGTCGCG ((((((....))).))) | 51.1 | -35.8 |
| GATCTTGCGGAAGATC ((((((....)))))) | 42.7 | -36 |
| GTCGACGGAAACGTCAAC ((.((((....)))).)) | 43.5 | -15.6 |
| GGGCTGGGAAACCAGCTC (.(((((....))))).) | 58.7 | -26.6 |
| GATCGAGTGCTCGATC ((((((....)))))) | 53.8 | -58.9 |
| CCGAGGAAACTCGG (((((....))))) | 55.9 | -23.9 |
| GCCACGCGAAAGCTGGGC (((..((....))..))) | 60 | -27 |
| GCTAGCCGAAAGGCAAGC (((.(((....))).))) | 60 | -27 |
| GGAACCCGAAAGGGTCC (((.(((....)))))) | 59.7 | -15.8 |
| GGCAGCGGAAACGCTACC ((.((((....)))).)) | 54 | -22.8 |
| GCCCAAGGAAACTTAGGC (((.(((....))).))) | 35.4 | -21.9 |
| GAGTTCCGAAAGGACCTC (((.(((....))).))) | 47.2 | -28.8 |
| GATCCACGAAAGTGATC (((.(((....)))))) | 41.3 | -21.4 |
| GCAGACGAAAGTCTTGC ((((((....))).))) | 51.3 | -27 |
| GATCTGAGTACAGATC ((((((....)))))) | 49.6 | -30.9 |

| Sequence | Tm [1] [°C] | folding enthalpy [2] [kcal/mol] |
| --- | --- | --- |
| GATCCATCGGTGGATC ((((((....)))))) | 50.6 | -39.5 |
| GAGATCACGAAAGTGCTC (((..(((....)))))) | 29.9 | -12.1 |
| CGTGCCCGGAAACGGACG (((..(((....)))))) | 32.9 | -14.8 |
| GTCACTGCGAAAGCAGAC (((..(((....)))))) | 28.5 | -7.51 |
| GATCATGTCATGATC ((((((...)))))) | 51.3 | -32.5 |
| GCGGAATCGAAAGATCGC (((..(((....)))))) | 45.5 | -25.8 |
| GCGTCGCACGC ((((...)))) | 64.5 | -17.5 |
| GCGACAGGAAACTGCCAC (.(.(((....))).).) | 20.6 | -9.04 |
| CGCACGGAAACGTTGCG ((((((....))).))) | 55.1 | -37.7 |
| GGGTGAGCGAAAGCTCCC (((..(((....)))))) | 49.1 | -12.6 |
| GTCATCACGAAAGTGGAC (((..(((....)))))) | 35.3 | -12.7 |
| GAGCGCGGAAACACGCCC (.(((.(....).))).) | 38.4 | -12 |
| GATCGGCTAACCGATC ((((((....)))))) | 56.5 | -42.2 |
| GGCTCTCCGAAAGGAGCC (((..(((....)))))) | 49 | -15 |
| GCACCGCGAAAGCTATGC (((..((....))..))) | 31.1 | -12.8 |
| GTGTTGGGAAACCAATAC ((.((((....)))).)) | 45.7 | -41.5 |
| GGATCACGAAAGTGGTCC (((.(((....))).))) | 60.4 | -33.7 |
| GCGTTGCGAAAGCCAAGC ((.(.((....)).).)) | 46.9 | -21.3 |
| GCCCGCGAAAGCGAAGGC ((((((....)))..))) | 63.3 | -24.8 |
| GGCCTTGGAAACAGGGCC ((((.((....)).)))) | 57.1 | -46 |
| GTTTTACCGAAAGGTAAC (((..(((....)))))) | 33.6 | -12.3 |
| GTGATCGGAAACAATCAC (((((.(....).))))) | 36.3 | -32.9 |
| GAGAGACGAAAGTCCCTC (((.(((....))).))) | 44.9 | -25.8 |
